The record followed here is ChEMBL document CHEMBL1132771, “Analogues of SB-203207 as inhibitors of tRNA synthetases” (Bioorg Med Chem Lett, 2000).

For experiment [1], the target named is T1, Isoleucyl-tRNA synthetase (Rattus norvegicus) (UniProt O35880).
T1 sequence (whole entry): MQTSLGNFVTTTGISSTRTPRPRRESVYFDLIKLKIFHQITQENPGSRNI
The experiment can be described thus: Compound (100 uM) was evaluated for its inhibitory activity against Isoleucyl-tRNA synthetase from rat liver.

For experiment [2], the system named is Staphylococcus aureus. Put plainly: Compound (100 uM) was evaluated for its inhibitory activity against VRS (valyl tRNA synthetase) from staphylococcus aureus WCUH29; no inhibition.
The target in experiment [3] is T2, Isoleucine--tRNA ligase (Staphylococcus aureus) (UniProt P41972).
T2 sequence (whole entry): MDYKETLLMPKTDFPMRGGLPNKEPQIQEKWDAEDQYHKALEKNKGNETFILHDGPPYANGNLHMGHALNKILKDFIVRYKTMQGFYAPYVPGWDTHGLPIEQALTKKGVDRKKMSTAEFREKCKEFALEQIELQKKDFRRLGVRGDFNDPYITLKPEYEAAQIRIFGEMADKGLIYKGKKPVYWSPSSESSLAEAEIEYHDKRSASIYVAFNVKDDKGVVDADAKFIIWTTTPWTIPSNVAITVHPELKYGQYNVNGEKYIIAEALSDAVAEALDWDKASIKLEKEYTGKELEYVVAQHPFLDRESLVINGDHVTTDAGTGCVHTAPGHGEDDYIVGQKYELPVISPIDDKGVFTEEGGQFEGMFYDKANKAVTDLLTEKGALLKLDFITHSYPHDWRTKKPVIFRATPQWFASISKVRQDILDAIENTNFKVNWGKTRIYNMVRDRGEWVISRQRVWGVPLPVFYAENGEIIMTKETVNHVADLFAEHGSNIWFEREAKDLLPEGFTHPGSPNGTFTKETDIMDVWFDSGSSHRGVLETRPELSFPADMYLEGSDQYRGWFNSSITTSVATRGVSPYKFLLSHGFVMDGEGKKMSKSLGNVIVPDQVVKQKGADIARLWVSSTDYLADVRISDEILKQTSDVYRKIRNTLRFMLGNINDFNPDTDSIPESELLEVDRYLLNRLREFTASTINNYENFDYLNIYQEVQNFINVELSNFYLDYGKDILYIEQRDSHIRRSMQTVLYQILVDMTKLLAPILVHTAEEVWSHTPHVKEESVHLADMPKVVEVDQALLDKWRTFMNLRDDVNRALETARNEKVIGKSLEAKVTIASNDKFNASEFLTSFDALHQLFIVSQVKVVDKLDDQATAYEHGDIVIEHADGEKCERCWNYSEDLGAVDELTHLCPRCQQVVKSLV
The experiment can be described thus: Compound (100 uM) was evaluated for its inhibitory activity against Isoleucyl-tRNA synthetase from staphylococcus aureus WCUH29.

Experiment [4] has as its system Leucine--tRNA ligase (Staphylococcus aureus). Put plainly: Compound (100 uM) was evaluated for its inhibitory activity against Leucyl-tRNA synthetase from staphylococcus aureus WCUH29; no inhibition.
In another experiment the target is T3, Isoleucine--tRNA ligase (Staphylococcus aureus, UniProt P41972).
T3 sequence (P41972 whole entry): T2 sequence (whole entry)
The experiment can be described thus: Compound was evaluated for its inhibitory activity against Isoleucyl-tRNA synthetase from staphylococcus aureus WCUH29.

The subject of experiment [5] is Staphylococcus aureus. The experiment can be described thus: Compound (10 uM) was evaluated for its inhibitory activity against VRS (valyl tRNA synthetase) from staphylococcus aureus WCUH29; no inhibition.
Experiment [6] has as its system Leucine--tRNA ligase (Staphylococcus aureus). Put plainly: Compound (10 uM) was evaluated for its inhibitory activity against Leucyl-tRNA synthetase from staphylococcus aureus WCUH29; no inhibition.
The target of experiment [7] is T4, Isoleucyl-tRNA synthetase (Rattus norvegicus, UniProt O35880).
T4 sequence (O35880 whole entry): T1 sequence (whole entry)
Put plainly: Compound was evaluated for its inhibitory activity against Isoleucyl-tRNA synthetase from rat liver.

The subject of experiment [8] is Staphylococcus aureus. Put plainly: Compound (100 uM) was evaluated for its inhibitory activity against VRS (valyl tRNA synthetase) from staphylococcus aureus WCUH29.
The subject of experiment [9] is Leucine--tRNA ligase (Staphylococcus aureus). The experiment can be described thus: Compound (100 uM) was evaluated for its inhibitory activity against Leucyl-tRNA synthetase from staphylococcus aureus WCUH29.
Experiment [10] can be described thus: Compound was evaluated for its inhibitory activity against VRS (valyl tRNA synthetase) from staphylococcus aureus WCUH29.
Experiment [11] relates to Streptococcus pneumoniae. The experiment can be described thus: Compound was evaluated for the antibacterial activity against Streptococcus pneumoniae ERY2. Format: functional. The procedure, abridged:
(§1)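 Broth microdilution MIC. Compounds in DMSO, diluted 1:10 in water to a 256 µg mL-1 stock, then serially diluted in supplemented cation-adjusted Mueller Hinton broth. Each well received an equal volume of isolate suspension (~1 × 10^6 cfu mL-1). Final concentrations were 0.06–64 µg mL-1. Plates were incubated at 35 °C in ambient air for 18–24 h, and the MIC was read with a mirror reader.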

In experiment [12] the test system is Escherichia coli. The experiment can be described thus: Compound was evaluated for the antibacterial activity against Escherichia coli 763 AcrABEFD. Format: functional. The procedure, abridged: as §1
In experiment [13] the test system is Escherichia coli. The experiment can be described thus: Compound was evaluated for the antibacterial activity against Escherichia coli 120 AcrAB-. Format: functional. The method, boiled down:
as §1

Experiment [14] relates to Staphylococcus aureus. Put plainly: Compound was evaluated for the antibacterial activity against Staphylococcus aureus WCUH 29. The experiment is classed as functional. The method, boiled down:
as §1

For experiment [15], the system named is Streptococcus pneumoniae. Put plainly: Compound was evaluated for the antibacterial activity against Streptococcus pneumoniae N1387. The experiment is classed as functional. The procedure, abridged: as §1
Experiment [16] deals with Streptococcus pneumoniae. Put plainly: Compound was evaluated for the antibacterial activity against Streptococcus pneumoniae 1629. Format: functional. The method, boiled down:
as §1

The test system of experiment [17] is Haemophilus influenzae. The experiment can be described thus: Compound was evaluated for the antibacterial activity against Haemophilus influenzae NEMC1. Format: functional. The method, boiled down:
as §1

In experiment [18] the test system is Haemophilus influenzae. The experiment can be described thus: Compound was evaluated for the antibacterial activity against Haemophilus influenzae Q1. The experiment is classed as functional. The procedure, abridged:
as §1

For experiment [19], the system named is Enterococcus faecalis. Put plainly: Compound was evaluated for the antibacterial activity against Enterococcus faecalis 7. Format: functional. The procedure, abridged: as §1
The subject of a further experiment is Moraxella catarrhalis. The experiment can be described thus: Compound was evaluated for the antibacterial activity against Moraxella catarrhalis 1502. The experiment is classed as functional. The method, boiled down:
as §1

The subject of experiment [20] is Staphylococcus aureus. The experiment can be described thus: Compound was evaluated for the antibacterial activity against Staphylococcus aureus oxford. Format: functional. The method, boiled down: as §1
The subject of experiment [21] is Enterococcus faecalis. Put plainly: Compound was evaluated for the antibacterial activity against Enterococcus faecalis 1. The experiment is classed as functional. The method, boiled down:
as §1

Converted amounts (≈) assume the structure as drawn. The source made the active and inactive calls. The calls are words filed in the database; no cut-off is given here.

Broadly, the inhibition is the percentage by which the read-out fell short of the control. With `CC[C@H](C)CC(=O)NS(=O)(=O)CC(=O)N[C@@]1(C(=O)OC)[C@@H](OC(=O)C[C@@H](C)CC)C[C@H]2C(C(N)=O)=CN(C)C[C@H]21`, the inhibition in [1] is 9%; in [3] it was 18%. In addition, the inhibition result (in the experiment on Staphylococcus aureus [2]; in [4]) was “inactive” in each case.
In general, IC50 refers to the concentration that gives 50% inhibition. `CC[C@H](C)[C@H](N)C(=O)NS(=O)(=O)CC(=O)N[C@]1(C(=O)OCc2ccccc2)[C@@H]2CN(C)C=C(C(N)=O)[C@@H]2C[C@@H]1O`: the half-inhibitory concentration (IC50) was found to be 120 nM at Isoleucine--tRNA ligase and 25 nM in experiment [7]. The inhibition result (in the experiment with Staphylococcus aureus [5]; in experiment [6]) was “inactive” each time.
Turning to `CC[C@H](C)[C@H](N)C(=O)NS(=O)(=O)CC(=O)N[C@]1(C(=O)OC)[C@@H]2CN(C)C=C(C(N)=O)[C@@H]2C[C@@H]1O`, the results for the IC50 (at Isoleucine--tRNA ligase; in experiment [7]) were 60 nM and 17 nM, respectively. In the experiment on Staphylococcus aureus [8], this compound gave an inhibition of 40%.
As to `CC[C@H](C)CC(=O)NS(=O)(=O)CC(=O)N[C@]1(C(=O)OC)[C@@H]2CN(C)C=C(C(N)=O)[C@@H]2C[C@@H]1O`, the values for the inhibition in [1], in experiment [9] and in experiment [3] were 25%, 13% and 23%, respectively. The inhibition result in the experiment on Staphylococcus aureus [2] is “inactive”.
Turning to `CC[C@H](C)CC(=O)NS(=O)(=O)CC(=O)N[C@@]1(C(=O)O)[C@@H](OC(=O)C[C@@H](C)CC)C[C@H]2C(C(N)=O)=CN(C)C[C@H]21`, the IC50 at Isoleucine--tRNA ligase was 14600 nM; in experiment [7], 6100 nM. Besides, the inhibition in the experiment on Staphylococcus aureus [8] turned out to be 65%.
Turning to `CC[C@H](C)[C@H](NC(=O)OCc1ccccc1)C(=O)NS(=O)(=O)CC(=O)N[C@@]1(C(=O)OC)[C@@H](OC(=O)[C@@H](NC(=O)OCc2ccccc2)[C@@H](C)CC)C[C@H]2C(C(N)=O)=CN(C)C[C@H]21`, the inhibition result (in the experiment on Staphylococcus aureus [2]; in [4]) was “inactive” in each case. The compound also registered an inhibition in [3] of 46%. In [7], the IC50 was found to be 500 nM.
Regarding `CC(C)[C@H](N)C(=O)NS(=O)(=O)CC(=O)N[C@]1(C(=O)O)[C@@H]2CN(C)C=C(C(N)=O)[C@@H]2C[C@@H]1O`, the IC50 against Isoleucine--tRNA ligase was found to be 37 nM; in experiment [7] it was 2.9 nM; in experiment [10] it was 30 nM.
For the compound `CC[C@H](C)CC(=O)NS(=O)(=O)CC(=O)N[C@]1(C(=O)O)[C@@H]2CN(C)C=C(C(N)=O)[C@@H]2C[C@@H]1O`, the IC50 at Isoleucine--tRNA ligase was 3270 nM; in experiment [7] it was 22300 nM. Further, in the experiment with Staphylococcus aureus [2], the inhibition entry was “inactive”.
As to `CC(C)C[C@H](N)C(=O)NS(=O)(=O)CC(=O)N[C@]1(C(=O)O)[C@@H]2CN(C)C=C(C(N)=O)[C@@H]2C[C@@H]1O`, the half-maximal inhibitory concentration (IC50) against Isoleucine--tRNA ligase amounted to 910 nM; in [7], 68 nM; in experiment [10], 290 nM. For the same compound, the MIC with Streptococcus pneumoniae [11] is 16 µg/mL (≈ 32.7 µM); against Escherichia coli [12], above 64 µg/mL; against Escherichia coli [13], above 64 µg/mL; against Staphylococcus aureus [14], above 64 µg/mL; against Streptococcus pneumoniae [15], 64 µg/mL (≈ 131 µM); with Streptococcus pneumoniae [16] it was 32 µg/mL (≈ 65.4 µM). In addition, the MIC was 64 µg/mL (≈ 131 µM) in the experiment on Haemophilus influenzae [17]; 64 µg/mL (≈ 131 µM) in the experiment with Haemophilus influenzae [18]; above 64 µg/mL against Enterococcus faecalis [19]; above 64 µg/mL in the experiment on Moraxella catarrhalis; above 64 µg/mL in the experiment with Staphylococcus aureus [20]; above 64 µg/mL against Enterococcus faecalis [21].
Turning to `CC[C@H](C)[C@H](N)C(=O)NS(=O)(=O)CC(=O)N[C@]1(C(=O)O)[C@@H]2CN(C)C=C(C(N)=O)[C@@H]2C[C@@H]1O`, the results for the IC50 (against Isoleucine--tRNA ligase; in [7]; in [10]) were 14 nM, 4.2 nM and 126 nM, respectively. For the same compound, the MIC against Streptococcus pneumoniae [11] was 64 µg/mL (≈ 131 µM); in the experiment with Escherichia coli [12], above 64 µg/mL; in the experiment on Escherichia coli [13], above 64 µg/mL; against Staphylococcus aureus [14], above 64 µg/mL; in the experiment on Streptococcus pneumoniae [15], above 64 µg/mL; against Streptococcus pneumoniae [16] it was above 64 µg/mL. The MIC with Haemophilus influenzae [17] was 64 µg/mL (≈ 131 µM); against Haemophilus influenzae [18], 64 µg/mL (≈ 131 µM); against Enterococcus faecalis [19] it was above 64 µg/mL; against Moraxella catarrhalis, above 64 µg/mL; against Staphylococcus aureus [20], above 64 µg/mL; in the experiment on Enterococcus faecalis [21] it was above 64 µg/mL.
As to `CC[C@H](C)CC(=O)NS(=O)(=O)CC(=O)N[C@@]1(C(=O)OCc2ccccc2)[C@@H](OC(=O)C[C@@H](C)CC)C[C@H]2C(C(N)=O)=CN(C)C[C@H]21`, the inhibition in [1] came out at 20%; with Staphylococcus aureus [2] it was 6%; in [3], 19%. In addition, the inhibition entry in experiment [4] was “inactive”.
